Values after ≈ are worked out from the molar mass of the structure shown. Active and inactive are the calls of the source. The calls are words filed in the database; no cut-off is given here.
Experiments:
Cannabinoid receptor 1 = Cannabinoid receptor 1 (Homo sapiens, UniProt P21554); test: Agonist activity at human CB1 receptor; format: functional
Rattus norvegicus [1] = test: Toxicity in rat assessed as decrease in body temperature at 10 mg/kg, ip by modified tetrad test; format: organism-based; design: dose 10 mg/kg, route intraperitoneal; details: in vivo
Cannabinoid receptor 2 = Cannabinoid receptor 2 (Homo sapiens, UniProt P34972); test: Agonist activity at human CB2 receptor; format: functional
[2] = Drug metabolism in human liver microsomes after 15 mins; format: ADME, Microsome; details: read-out: Drug metabolism
Rattus norvegicus [3] = test: Antiallodynic activity in rat chronic constriction injury-induced neuropathic pain model assessed as reversal of pain response at 10 to 40 mg/kg/day, sc; format: functional, organism-based
Method in brief: (§1)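 Chronic constriction injury of rats (n = 7 per group); daily subcutaneous dosing over repeated days, with morphine as comparator. Cold allodynia read as lifting on a cold plate at 0 °C for 4 min.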

[4] = Solubility of the compound in water; format: physicochemical
[5] = Drug metabolism in human liver microsomes at 5 uM after 60 mins; format: ADME, Microsome; details: read-out: Drug metabolism
Method in brief: (§2)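 Test compound incubated at 5 µM with liver microsomes (human, rat, mouse or dog) for 60 min; read-out is % of compound metabolised.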

[6] = Half life in Beagle dog at 1 mg/kg, iv; format: ADME, organism-based, Canis lupus familiaris; design: dose 1 mg/kg, route intravenous; details: in vivo
Method in brief: (§3)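 Beagle dogs dosed at 1 mg/kg iv and 5 mg/kg po; plasma kinetics give clearance, volume of distribution, iv and po half-life, and absolute oral bioavailability.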

[7] = Volume of distribution in Beagle dog at 1 mg/kg, iv and 5 mg/kg, po; format: ADME, organism-based, Canis lupus familiaris; details: in vivo; method in brief: as §3
[8] = Clearance in Beagle dog at 1 mg/kg, iv and 5 mg/kg, po; format: ADME, organism-based, Canis lupus familiaris; details: in vivo; method in brief: as §3
[9] = Half life in Beagle dog at 5 mg/kg, po; format: ADME, organism-based, Canis lupus familiaris; design: dose 5 mg/kg, route oral; details: in vivo; method in brief: as §3
[10] = Ratio drug uptake in brain to plasma of Sprague-Dawley rat at 2.5 mg/kg, iv and 10 mg/kg, po; format: ADME, organism-based; details: read-out: BPR
Method in brief: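 Rat tissue distribution study; brain and plasma levels compared as brain/plasma ratio.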

Rattus norvegicus [11] = test: Antinociceptive activity in rat at 10 mg/kg by hot plate method; format: functional, organism-based; design: dose 10 mg/kg
[12] = Lipophilicity, Log P of the compound; format: physicochemical; details: octanol/water
[13] = Drug metabolism in dog liver microsomes at 5 uM after 60 mins; format: ADME, Canis lupus familiaris, Microsome; details: read-out: Drug metabolism; method in brief: as §2
Rattus norvegicus [14] = test: Toxicity in rat up to 40 mg/kg, ip by modified tetrad test; format: organism-based; design: dose 40 mg/kg, route intraperitoneal; details: in vivo
Rattus norvegicus [15] = test: Antinociceptive activity in rat at 10 mg/kg by paw flick test; format: functional, organism-based; design: dose 10 mg/kg
[16] = Absolute oral bioavailability in Sprague-Dawley rat at 10 mg/kg; format: ADME, organism-based; details: in vivo
[17] = Half life in Sprague-Dawley rat at 10 mg/kg, po; format: ADME, organism-based; design: dose 10 mg/kg, route oral; details: in vivo
[18] = Solubility of the compound in 10% cyclodextrin
[19] = Half life in Sprague-Dawley rat at 2.5 mg/kg, iv; format: ADME, organism-based; design: dose 2.5 mg/kg, route intravenous; details: in vivo
Rattus norvegicus [20] = test: Antinociceptive activity in rat at 10 mg/kg by tail withdrawal reflex test; format: functional, organism-based; design: dose 10 mg/kg
Rattus norvegicus [21] = organism: Rattus norvegicus; test: Antihyperalgesic activity against Freund's adjuvant-induced thermal hyperalgesia in rat; format: functional, organism-based
[22] = Drug metabolism in rat liver microsomes at 5 uM after 60 mins; format: ADME, Microsome; details: read-out: Drug metabolism; method in brief: as §2
Rattus norvegicus [23] = organism: Rattus norvegicus; test: Antihyperalgesic activity against carrageenan-induced thermal hyperalgesia in rat; format: functional, organism-based
Mus musculus = test: Antiinflammatory activity in mouse EAE model of multiple sclerosis assessed as delay in neurological signs of autoimmune encephalomyelitis disease progression at 40 mg/kg/day, po administered from day 8 to day 16; format: functional, organism-based
Method in brief: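 Mice with experimental autoimmune encephalomyelitis given chronic oral dosing at 40 mg/kg; neurological signs scored as EAE disease scores over time.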

[24] = Absolute oral bioavailability in Beagle dog at 5 mg/kg; format: ADME, organism-based, Canis lupus familiaris; details: in vivo; method in brief: as §3
[25] = Drug metabolism in mouse liver microsomes at 5 uM after 60 mins; format: ADME, Microsome; details: read-out: Drug metabolism; method in brief: as §2
[26] = Clearance in Sprague-Dawley rat at 2.5 mg/kg, iv and 10 mg/kg, po; format: ADME, organism-based; details: in vivo
[27] = Volume of distribution in Sprague-Dawley rat at 2.5 mg/kg, iv and 10 mg/kg, po; format: ADME, organism-based; details: in vivo
Rattus norvegicus [28] = test: Antiallodynic activity in rat chronic constriction injury-induced neuropathic pain model assessed as reversal of pain response at 40 mg/kg/day, sc; format: functional, organism-based; method in brief: as §1
Rattus norvegicus [29] = test: Antiallodynic activity in rat chronic constriction injury-induced neuropathic pain model assessed as reversal of pain response at 40 mg/kg/day, sc after 12 days; format: functional, organism-based; method in brief: as §1
Rattus norvegicus [30] = test: Toxicity in rat assessed as appearance of flat body posture at 2.5 mg/kg, ip by modified tetrad test; format: organism-based; design: dose 2.5 mg/kg, route intraperitoneal; details: in vivo
[31] = Kinetic solubility of the compound at pH 7.4; format: physicochemical; details: buffer, read-out: Kinetic_solubility

Chain of Cannabinoid receptor 2 (P34972 whole entry): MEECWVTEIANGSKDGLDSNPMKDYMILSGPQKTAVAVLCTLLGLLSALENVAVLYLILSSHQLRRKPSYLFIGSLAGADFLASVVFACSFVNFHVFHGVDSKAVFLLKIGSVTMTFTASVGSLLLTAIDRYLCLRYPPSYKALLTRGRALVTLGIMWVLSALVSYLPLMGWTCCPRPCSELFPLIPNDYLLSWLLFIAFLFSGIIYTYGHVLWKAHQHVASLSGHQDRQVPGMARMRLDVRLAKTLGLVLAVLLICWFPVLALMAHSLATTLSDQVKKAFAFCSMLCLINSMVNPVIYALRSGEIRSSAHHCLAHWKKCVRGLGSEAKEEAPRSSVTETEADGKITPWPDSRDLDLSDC
Chain of Cannabinoid receptor 1 (P21554 whole entry): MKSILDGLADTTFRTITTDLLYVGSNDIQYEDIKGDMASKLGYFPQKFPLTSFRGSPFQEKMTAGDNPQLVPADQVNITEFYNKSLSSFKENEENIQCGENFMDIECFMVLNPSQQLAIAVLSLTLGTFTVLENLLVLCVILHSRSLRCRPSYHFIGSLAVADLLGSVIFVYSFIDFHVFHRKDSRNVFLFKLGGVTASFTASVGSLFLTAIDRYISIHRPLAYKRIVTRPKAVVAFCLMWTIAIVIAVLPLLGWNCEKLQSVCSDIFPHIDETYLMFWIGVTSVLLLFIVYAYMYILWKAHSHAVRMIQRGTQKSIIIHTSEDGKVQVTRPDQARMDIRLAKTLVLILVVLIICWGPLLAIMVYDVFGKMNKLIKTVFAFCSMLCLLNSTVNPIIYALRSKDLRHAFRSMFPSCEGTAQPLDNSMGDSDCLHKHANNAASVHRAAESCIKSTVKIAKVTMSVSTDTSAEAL

## CC(C)(C)c1nc2cc(S(=O)(=O)c3nccs3)ccc2n1CC1CCN(C=O)CC1
Cannabinoid receptor 1
  EC50: 321 nM
Rattus norvegicus [1]
  Activity: Toxic
Cannabinoid receptor 2
  EC50: 8.4 nM

## CCC(=O)N1CCC(Cn2c(C(C)(C)C)nc3cc(S(=O)(=O)CCCC(F)(F)F)ccc32)CC1
[2]
  metabolised at 0.25 h: 4%
Cannabinoid receptor 1
  EC50: > 10000 nM

## CC(=O)N1CCC(Cn2c(C(C)(C)C)nc3cc(S(=O)(=O)c4ccncc4)ccc32)CC1
[2]
  metabolised at 0.25 h: 29%
Cannabinoid receptor 1
  EC50: > 10000 nM
Cannabinoid receptor 2
  EC50: 4.6 nM

## CC(C)(C)c1nc2cc(S(=O)(=O)c3ccnc(OCCCO)c3)ccc2n1CC1CCOCC1
[2]
  metabolised at 0.25 h: 40%
Cannabinoid receptor 2
  EC50: 1.2 nM

## CC(=O)N1CCC(Cn2c(C(C)(C)C)nc3cc(S(=O)(=O)CC4CC4)ccc32)CC1
Rattus norvegicus [3]
  Activity: inactive
[4]
  solubility: 1500 µg/mL (≈ 3.48 mM)
[5]
  metabolised at 1 h, 5 µM: 5%
[6]
  half-life: 3 h
[7]
  Vd: 1.9 L/kg
[8]
  clearance: 13.3 mL/min/kg
[9]
  half-life: 3.2 h
[2]
  metabolised at 0.25 h: 18%
[10]
  Kp: 0.18
Rattus norvegicus [11]
  Activity: inactive
[12]
  logP: 1.67
[13]
  metabolised at 1 h, 5 µM: 4%
Rattus norvegicus [14]
  Activity: Non-toxic
Rattus norvegicus [15]
  Activity: inactive
Cannabinoid receptor 1
  EC50: > 10000 nM
[16]
  bioavailability: 56%
[17]
  half-life: 4 h
[18]
  solubility: 25000 µg/mL (≈ 57.9 mM)
[19]
  half-life: 1.3 h
Rattus norvegicus [20]
  Activity: inactive
Rattus norvegicus [21]
  Activity: inactive
[22]
  metabolised at 1 h, 5 µM: 0%
Rattus norvegicus [23]
  Activity: inactive
Mus musculus
  Activity: Active
[24]
  bioavailability: 86%
[25]
  metabolised at 1 h, 5 µM: 12%
[26]
  clearance: 41.7 mL/min/kg
[27]
  Vd: 4.4 L/kg
Cannabinoid receptor 2
  EC50: 8.2 nM

## CC(=O)NCCc1cc(S(=O)(=O)c2ccc3c(c2)nc(C(C)(C)C)n3CC2CCOCC2)ccn1
[2]
  metabolised at 0.25 h: 44%

## CC(=O)N1CCC(Cn2c(C(C)(C)C)nc3cc(S(=O)(=O)c4nccs4)ccc32)CC1
[4]
  solubility: 20 µg/mL (≈ 0.0434 mM)
[5]
  metabolised at 1 h, 5 µM: 12%
[6]
  half-life: 4 h
[7]
  Vd: 3.7 L/kg
[8]
  clearance: 11.7 mL/min/kg
[9]
  half-life: 5 h
[2]
  metabolised at 0.25 h: 9%
Rattus norvegicus [28]
  Activity: Active
[10]
  Kp: 0.05
Rattus norvegicus [11]
  Activity: inactive
[12]
  logP: 1.9
[13]
  metabolised at 1 h, 5 µM: 0%
Rattus norvegicus [29]
  Activity: Active
Rattus norvegicus [14]
  Activity: Non-toxic
Rattus norvegicus [15]
  Activity: inactive
Cannabinoid receptor 1
  EC50: 3430 nM
[16]
  bioavailability: 35%
[17]
  half-life: 3.1 h
[18]
  solubility: 8000 µg/mL (≈ 17.4 mM)
[19]
  half-life: 3.5 h
Rattus norvegicus [20]
  Activity: inactive
Rattus norvegicus [21]
  Activity: inactive
[22]
  metabolised at 1 h, 5 µM: 0%
Rattus norvegicus [23]
  Activity: inactive
Mus musculus
  Activity: Active
[24]
  bioavailability: 100%
[25]
  metabolised at 1 h, 5 µM: 6%
[26]
  clearance: 53.3 mL/min/kg
[27]
  Vd: 1.3 L/kg
Cannabinoid receptor 2
  EC50: 7.7 nM

## CC(=O)N1CCC(Cn2c(C(C)(C)C)nc3cc(S(=O)(=O)c4ccc(F)cc4)ccc32)CC1
[2]
  metabolised at 0.25 h: 8%
Cannabinoid receptor 1
  EC50: > 10000 nM
Rattus norvegicus [1]
  Activity: Toxic
Cannabinoid receptor 2
  EC50: 2.9 nM

## CC(C)(C)c1nc2cc(S(=O)(=O)CCCC(F)(F)F)ccc2n1CC1CCN(C=O)CC1
[2]
  metabolised at 0.25 h: 17%
Cannabinoid receptor 1
  EC50: 5620 nM

## CC(C)(C)c1nc2cc(S(=O)(=O)CCCC(F)(F)F)ccc2n1CC1CCOCC1
[2]
  metabolised at 0.25 h: 36%
Rattus norvegicus [30]
  Activity: Toxic
Cannabinoid receptor 1
  EC50: 320 nM
Rattus norvegicus [1]
  Activity: Toxic
Cannabinoid receptor 2
  EC50: 1.1 nM

## CC(C)(C)c1nc2cc(S(=O)(=O)CC3CC3)ccc2n1CC1CCS(=O)(=O)CC1
[2]
  metabolised at 0.25 h: 2%
Cannabinoid receptor 1
  EC50: 2680 nM
Cannabinoid receptor 2
  EC50: 8.4 nM

## CCOc1cc(S(=O)(=O)c2ccc3c(c2)nc(C(C)(C)C)n3CC2CCOCC2)ccn1
[2]
  metabolised at 0.25 h: 48%
Cannabinoid receptor 1
  EC50: 1280 nM
[31]
  solubility kinetic: < 1 µM

## CC(=O)N1CCC(Cn2c(C(C)(C)C)nc3cc(S(=O)(=O)CCCC(F)(F)F)ccc32)CC1
[2]
  metabolised at 0.25 h: 17%
Cannabinoid receptor 1
  EC50: > 10000 nM
Cannabinoid receptor 2
  EC50: 13 nM

## CC(=O)N1CCC(Cn2c(C(C)(C)C)nc3cc(S(=O)(=O)C4CCCC4)ccc32)CC1
[2]
  metabolised at 0.25 h: 87%
Cannabinoid receptor 1
  EC50: > 10000 nM

## COCCCOc1cc(S(=O)(=O)c2ccc3c(c2)nc(C(C)(C)C)n3CC2CCOCC2)ccn1
[2]
  metabolised at 0.25 h: 100%
Cannabinoid receptor 2
  EC50: 0.5 nM
